MBD2 DNA inh = inhibitors of MBD2 binding to methylated DNA, primary screen, biochemical, TR-FRET, DNA-binding domain, human | MBD2 binding to methylated oligonucleotide | Methyl-CpG-binding domain protein 2 (Homo sapiens), Q9UBB5 | AID 686964, 2013 | 0.31% of 370,000 active | inhibition, % at 4.4 µM; in the data active = inhibition above about 13%
UHRF1 MBD2 ctr = UHRF1 methylated DNA binding inhibitors, primary screen, counter-screen for MBD2 inhibitor project, biochemical, TR-FRET, human UHRF1, single concentration | E3 ubiquitin-protein ligase UHRF1 (Homo sapiens), Q96T88 | inhibition, % at 4.4 µM | UHRF1 binding to methylated oligo | 0.75% of 370,000 active;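 note: UHRF1 SRA domain binding a hemimethylated CpG hairpin DNA probe; 0% = median of test compound wells and 100% = reference inhibitor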
LEDGF integ inh = blockers of LEDGF/p75-dependent integrase strand transfer – biochemical, TR-FRET, high throughput, primary screen; HIV-1 integrase (with human LEDGF/p75); TR-FRET IN-LEDGF/p75 DNA integration, Eu/Cy5; inhibition, % at 3.7 µM; 0.64% of 370,000 active;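 active = inhibition above the screen-wide mean plus 3 SD, cut at about 13% in these data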;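 note: signal is the Cy5 over europium emission ratio at 671 and 618 nm; 0% = plate median of compound wells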
SIAE primary = human SIAE inhibitors, primary screen, biochemical, fluorescence polarization, FP-Rh probe, 1536-well HTS; Sialate O-acetylesterase (Homo sapiens), Q9HAT2; SIAE FP-Rh probe binding; inhibition, % at 9.66 µM; 0.69% of 370,000 active; AID 1053197, 2014;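 active = inhibition above a cutoff: mean of compounds within the control limits plus 3 SD of those, cut at about 17% in these data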;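 note: 0% = plate median of compound wells and 100% = probe without SIAE protein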
PRMT1 FP inh = PRMT1 methyltransferase inhibitors, primary screen, biochemical, fluorescence polarization; inhibition, % at 2.79 µM; 1.3% of 370,000 active; recombinant PRMT1, activity-based probe fluorescence polarization; Protein arginine N-methyltransferase 1 (Homo sapiens), Q99873;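 active = inhibition above about 21% made by adding two undisclosed values, limit read from the data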
TDP2 inh = human TDP2 enzyme inhibitors, primary screen, biochemical, epi absorbance, recombinant enzyme; Tyrosyl-DNA phosphodiesterase 2 (Homo sapiens), O95551; inhibition, % at 12.8 µM; T5PNP hydrolysis, p-nitrophenol absorbance 415 nm; AID 720702, 2013; 0.34% of 370,000 active;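 active = inhibition above the mean of all tested compounds plus 3 SD, set per campaign, cut at about 25% in these data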;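 note: 0% = DMSO with enzyme and 100% = buffer with substrate but no TDP2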
Target sequence (O95551 whole entry, looked up): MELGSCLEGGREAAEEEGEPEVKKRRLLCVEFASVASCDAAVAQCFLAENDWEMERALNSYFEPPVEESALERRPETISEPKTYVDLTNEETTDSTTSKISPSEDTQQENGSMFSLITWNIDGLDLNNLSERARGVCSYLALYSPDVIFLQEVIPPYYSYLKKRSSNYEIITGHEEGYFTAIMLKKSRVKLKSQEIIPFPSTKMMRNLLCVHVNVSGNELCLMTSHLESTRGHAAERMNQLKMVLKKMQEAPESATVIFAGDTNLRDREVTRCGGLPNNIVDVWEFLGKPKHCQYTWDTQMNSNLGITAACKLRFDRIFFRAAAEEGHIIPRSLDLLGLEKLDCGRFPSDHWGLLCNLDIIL
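Assay system: Recombinant human TDP2 | Quantity: 120 nM TDP2 per well | Incubation: 2 h at 37 °C | Signal: Epi absorbance | Evaluation: Percent inhibition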
UHRF1 ctr MBD2 = UHRF1 methylated DNA binding inhibitors, counter-screen for MBD2 inhibitor project, biochemical, TR-FRET, human UHRF1; inhibition, % at 4.4 µM; UHRF1 binding to methylated oligonucleotide; 25% of 1,000 active; shares compounds with MBD2 DNA inh;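 note: UHRF1 SRA domain binding a labeled hemimethylated CpG hairpin DNA; 0% = vehicle only and 100% = reference inhibitor with vehicle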
MBD2 DBD conf = inhibitors of MBD2 binding to methylated DNA, confirmation, biochemical, TR-FRET, DNA-binding domain, human. shares compounds with MBD2 DNA inh. TR-FRET MBD2-DBD binding to methylated oligonucleotide. inhibition, % at 4.4 µM. 26% of 1,000 active. AID 720531, 2013; in the data active = inhibition above about 14%
Starred values were filed as active, the others as inactive. Sampled rows, rich in hits. Any-hit rate of the full collection: about 3.3%. Cut-off read from the data, not from the text of the source, unless noted: active = inhibition above about 21%; inactive = the rest.

How did N#Cc1ccc(NC(=S)N2Cc3ccc(Br)cc3-n3nncc3C2)cc1 do in these assays?
MBD2 DNA inh: -2.2; UHRF1 MBD2 ctr: -0.7; LEDGF integ inh: -5.3; SIAE primary: -1.2; PRMT1 FP inh: -0.5; TDP2 inh: 1.8

Results for O=C(O)C1CN2CCC1CC2 (stereo unspecified) ?
MBD2 DNA inh: 13.6*; UHRF1 MBD2 ctr: -0.9; LEDGF integ inh: 0.8; SIAE primary: -1.2; PRMT1 FP inh: 0.8; TDP2 inh: 8.8; UHRF1 ctr MBD2: 7.1; MBD2 DBD conf: 3.1

How did O=C(COc1ccc(Cl)cc1)NCCc1cnc[nH]1 do in these assays?
MBD2 DNA inh: 52.3*; UHRF1 MBD2 ctr: -2.0; LEDGF integ inh: 5.0; SIAE primary: -3.1; PRMT1 FP inh: -0.9; TDP2 inh: -1.9; UHRF1 ctr MBD2: 7.6; MBD2 DBD conf: 0.9

Results for COC(=O)C1=C(c2ccc(F)cc2OCc2ccccc2)C[C@@H]2CC[C@H]1N2C(=O)NCCOc1ccccc1Cl ?
MBD2 DNA inh: 15.6*; UHRF1 MBD2 ctr: 1.0; LEDGF integ inh: -1.5; SIAE primary: -4.8; PRMT1 FP inh: -0.2; TDP2 inh: -6.0; UHRF1 ctr MBD2: -2.7; MBD2 DBD conf: 2.1

How did CCc1ccccc1NC(=O)CNC1CCCCC1 do in these assays?
MBD2 DNA inh: 1.9; UHRF1 MBD2 ctr: 1.6; LEDGF integ inh: -2.9; SIAE primary: 0.0; PRMT1 FP inh: 2.1; TDP2 inh: 6.9

How did N#Cc1ccc2nc(-c3ccc(CN4CCC(n5c(=O)[nH]c6cc(Cl)ccc65)CC4)cc3)c(-c3ccccc3)nc2c1 do in these assays?
MBD2 DNA inh: -3.0; UHRF1 MBD2 ctr: -2.0; LEDGF integ inh: -2.6; SIAE primary: -9.5; PRMT1 FP inh: -3.2; TDP2 inh: 8.5

What do the screens show for `COC(=O)C1=C(c2ccc(F)cc2OCc2ccccc2)C[C@@H]2CC[C@H]1N2C(=O)NCCOc1ccccc1`?
MBD2 DNA inh: -2.0; UHRF1 MBD2 ctr: -2.1; LEDGF integ inh: 0.9; SIAE primary: -10.1; PRMT1 FP inh: -1.7; TDP2 inh: -11.0

What do the screens show for `Cc1ccc(N2Cc3ccccc3-n3nncc3C2)cc1`?
MBD2 DNA inh: -7.4; UHRF1 MBD2 ctr: -0.5; LEDGF integ inh: 13.0; SIAE primary: 4.5; PRMT1 FP inh: -1.5; TDP2 inh: 0.2

How did Cc1ccc2ccccc2c1NC(=O)CNC1CCCCC1 do in these assays?
MBD2 DNA inh: 18.1*; UHRF1 MBD2 ctr: 0.4; LEDGF integ inh: -0.1; SIAE primary: -3.8; PRMT1 FP inh: -0.1; TDP2 inh: 8.0; UHRF1 ctr MBD2: 3.6; MBD2 DBD conf: 4.7

Results for COC(=O)C1=C(c2c(C)noc2C)C[C@@H]2CC[C@H]1N2C(=O)N1CCC(O)CC1 ?
MBD2 DNA inh: 28.1*; UHRF1 MBD2 ctr: 0.0; LEDGF integ inh: 0.0; SIAE primary: -2.5; PRMT1 FP inh: -1.3; TDP2 inh: 9.1; UHRF1 ctr MBD2: 4.3; MBD2 DBD conf: 2.1

Results for O=C(c1cccs1)C1CN2CCC1CC2 (stereo unspecified) ?
MBD2 DNA inh: -2.7; UHRF1 MBD2 ctr: -0.8; LEDGF integ inh: 5.3; SIAE primary: -4.4; PRMT1 FP inh: -5.3; TDP2 inh: -4.5

High-throughput results as filed in PubChem.
